In ChEMBL document CHEMBL1148911, “Ardisinones A-E, novel diarylundecanones from Ardisia arborescens” (J Nat Prod, 2004):
Activity calls are given as the source filed them.

Legend:
Format in all cases: functional, organism-based
Staphylococcus aureus = test: Antibacterial activity against Staphylococcus aureus after 24 hrs by disk diffusion assay
Method in brief: (§1)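 Agar disk diffusion. Each organism was grown on agar medium, and plates were inoculated by spreading a spore or cell suspension evenly over the agar surface to give confluent growth. Compound-loaded disks were applied, and the zone of inhibition around each disk was measured at 24 and 48 h.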

Aspergillus niger = test: Antibacterial activity against Aspergillus niger after 48 hrs by disk diffusion assay; method in brief: as §1
[1] = tested on: Mycolicibacterium smegmatis; test: Antibacterial activity against Mycobacterium smegmatis after 24 hrs by disk diffusion assay; method in brief: as §1
Candida albicans = test: Antibacterial activity against Candida albicans after 48 hrs by disk diffusion assay; method in brief: as §1
Bacillus subtilis = test: Antibacterial activity against Bacillus subtilis after 24 hrs by disk diffusion assay; method in brief: as §1
Escherichia coli = test: Antibacterial activity against Escherichia coli after 24 hrs by disk diffusion assay; method in brief: as §1

Measured: Activity

COc1cc(O)c(C(=O)CCCCCCCCCCc2c(O)cccc2OC(C)=O)c(O)c1
inactive: all assays above

COc1cc(O)c(C(=O)CCCCCCCCCCc2c(O)cccc2O)c(O)c1
inactive: all assays above
